Measured values as given in ChEMBL document CHEMBL1148277, “Synthesis and pharmacological evaluation of 3-(3,4-dichlorophenyl)-1-indanamine derivatives as nonselective ligands for biogenic amine transporters” (J Med Chem, 2004).

Experiments:
[1] = biological target: T1, Sodium-dependent dopamine transporter (Rattus norvegicus, UniProt P23977); assay: Reuptake inhibitory activity against dopamine DA transporter
[2] = biological target: T2, Norepinephrine transporter (Rattus norvegicus, UniProt Q9WTR4); assay: Reuptake inhibitory activity against NE transporter; format: functional
[3] = biological target: T3, Sodium-dependent serotonin transporter (Rattus norvegicus, UniProt P31652); assay: (§1) Displacement of [125I]RTI-55 from serotonin transporter of frozen rat caudate membranes; format: cell membranes, Membrane
Outline: (§2)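 Rat caudate membranes as stated in the lines. For NET binding, 5 mM KCl and 300 mM NaCl were added. Radioligand was in protease inhibitors (chymostatin, leupeptin, EDTA, EGTA). Ended by filtration over PEI-presoaked GF/B filters; Ki derived.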

[4] = biological target: T1, Sodium-dependent dopamine transporter; assay: Binding affinity for DA transporter using [125I]RTI-55 in frozen rat caudate membranes; format: cell membranes; outline: as §2
[5] = biological target: T2, Norepinephrine transporter; assay: Displacement of from norepinephrine transporter of frozen rat caudate membranes; format: cell membranes, Membrane; outline: as §2
[6] = biological target: T3, Sodium-dependent serotonin transporter; assay: Reuptake inhibitory activity against Serotonin transporter
Outline: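 [³H]5-HT uptake in crude synaptosomes from rat whole brain minus caudate, in Krebs phosphate buffer pH 7.4 with 1 mg/mL ascorbic acid and 50 μM pargyline. Stopped after 30 min by Tris-HCl/NaCl wash buffer and rapid GF/B filtration. Run twice, each in triplicate.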

[7] = biological target: T3, Sodium-dependent serotonin transporter; assay: as §1; format: cell membranes, Membrane; remark: listed apart in the source
Outline: as §2, with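 “lines. Incubated 18–24 h at 4 °C to equilibrium with radioligand and test drug in 55.2 mM sodium phosphate buffer, pH 7.4, with 1 mg/mL BSA.” for “lines.”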

T3 sequence (P31652 whole entry): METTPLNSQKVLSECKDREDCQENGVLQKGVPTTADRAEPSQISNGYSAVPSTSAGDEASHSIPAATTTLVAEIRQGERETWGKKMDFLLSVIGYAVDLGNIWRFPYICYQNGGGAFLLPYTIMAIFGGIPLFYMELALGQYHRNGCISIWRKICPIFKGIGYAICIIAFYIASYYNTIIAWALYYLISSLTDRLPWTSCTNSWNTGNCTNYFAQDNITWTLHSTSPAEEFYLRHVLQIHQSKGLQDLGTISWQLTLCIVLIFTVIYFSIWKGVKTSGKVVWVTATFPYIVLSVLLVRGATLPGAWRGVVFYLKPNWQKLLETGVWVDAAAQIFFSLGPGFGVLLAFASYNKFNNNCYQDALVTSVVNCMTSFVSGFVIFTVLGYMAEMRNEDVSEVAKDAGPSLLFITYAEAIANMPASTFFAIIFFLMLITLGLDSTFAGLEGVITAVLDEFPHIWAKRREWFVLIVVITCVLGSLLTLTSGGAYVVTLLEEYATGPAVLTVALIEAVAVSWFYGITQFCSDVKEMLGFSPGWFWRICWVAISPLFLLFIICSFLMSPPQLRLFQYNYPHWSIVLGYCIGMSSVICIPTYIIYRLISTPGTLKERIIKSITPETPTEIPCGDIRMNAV
T2 sequence (Q9WTR4 whole entry): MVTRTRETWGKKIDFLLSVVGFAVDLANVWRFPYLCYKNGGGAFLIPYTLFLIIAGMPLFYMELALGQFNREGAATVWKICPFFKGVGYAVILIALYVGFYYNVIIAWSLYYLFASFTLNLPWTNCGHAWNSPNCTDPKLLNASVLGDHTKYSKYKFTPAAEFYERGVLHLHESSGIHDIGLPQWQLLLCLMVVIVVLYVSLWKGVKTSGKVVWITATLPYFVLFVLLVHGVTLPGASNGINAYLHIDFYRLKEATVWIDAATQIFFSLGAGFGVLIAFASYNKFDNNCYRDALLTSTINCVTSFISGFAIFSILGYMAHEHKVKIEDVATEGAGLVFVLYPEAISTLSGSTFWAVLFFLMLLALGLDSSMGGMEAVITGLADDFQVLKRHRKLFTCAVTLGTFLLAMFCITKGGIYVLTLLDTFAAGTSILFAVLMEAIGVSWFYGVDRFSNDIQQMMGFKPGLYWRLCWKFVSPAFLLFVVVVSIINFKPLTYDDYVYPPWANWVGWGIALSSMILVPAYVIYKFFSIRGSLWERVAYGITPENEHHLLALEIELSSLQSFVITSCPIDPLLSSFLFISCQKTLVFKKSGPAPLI
T1 sequence (P23977 whole entry): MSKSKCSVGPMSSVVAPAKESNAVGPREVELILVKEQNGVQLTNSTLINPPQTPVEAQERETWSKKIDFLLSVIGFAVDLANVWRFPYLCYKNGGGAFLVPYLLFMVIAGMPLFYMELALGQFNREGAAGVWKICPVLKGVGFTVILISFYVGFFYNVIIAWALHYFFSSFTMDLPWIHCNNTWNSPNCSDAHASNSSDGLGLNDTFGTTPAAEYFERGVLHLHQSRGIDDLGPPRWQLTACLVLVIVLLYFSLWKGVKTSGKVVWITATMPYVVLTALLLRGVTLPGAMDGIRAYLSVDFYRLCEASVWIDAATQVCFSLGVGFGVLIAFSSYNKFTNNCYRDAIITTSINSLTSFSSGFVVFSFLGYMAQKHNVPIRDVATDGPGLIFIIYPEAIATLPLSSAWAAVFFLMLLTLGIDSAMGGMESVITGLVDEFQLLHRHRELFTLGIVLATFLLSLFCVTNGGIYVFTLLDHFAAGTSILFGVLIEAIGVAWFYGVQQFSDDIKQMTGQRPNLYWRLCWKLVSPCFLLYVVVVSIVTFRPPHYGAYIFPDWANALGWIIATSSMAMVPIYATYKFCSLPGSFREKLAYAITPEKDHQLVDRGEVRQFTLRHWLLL

| SMILES | Ki [1] | Ki [2] | Ki [3] | Ki [4] | Ki [5] | Ki [6] | Ki [7] |
| --- | --- | --- | --- | --- | --- | --- | --- |
| CN[C@@H]1C[C@@H](c2ccc(Cl)c(Cl)c2)c2ccc(OC)cc21 | 12 nM | 34 nM | 0.7 nM | 9 nM | 7 nM | 19 nM | – |
| CN[C@H]1C[C@H](c2ccc(Cl)c(Cl)c2)c2ccc(OC)cc21 | 600 nM | 650 nM | – | 600 nM | 820 nM | 109 nM | 51 nM |
| CNC1CC(c2ccc(Cl)c(Cl)c2)c2ccc(OC)cc21 (cis isomer) | – | – | – | 96 nM | 170 nM | – | 0.3 nM |
| CCN(CC)C1CC(c2ccc(Cl)c(Cl)c2)c2ccc(OC)cc21 (cis isomer) | – | – | 26 nM | 1310 nM | > 4700 nM | – | – |
| CNC1CC(c2ccc(Cl)c(Cl)c2)c2ccc(OC)cc21 (trans isomer) | – | – | 1.1 nM | 12 nM | 15 nM | – | – |
| CNC1CC(c2ccc(Cl)c(Cl)c2)c2ccc(O)cc21 (trans isomer) | – | – | 3 nM | 11 nM | 24 nM | – | – |
| CCN(CC)C1CC(c2ccc(Cl)c(Cl)c2)c2ccc(O)cc21 (trans isomer) | – | – | 0.7 nM | 40 nM | 1330 nM | – | – |
| CCN(CC)C1CC(c2ccc(Cl)c(Cl)c2)c2ccc(OC)cc21 (trans isomer) | – | – | 1.3 nM | 140 nM | 1010 nM | – | – |
